Screens: PubChem, several laboratories
CCR6 antagonist – blocks CCL20-driven beta-arrestin recruitment at human CCR6 | P51684 | CHO-K1 CCR6 PathHunter beta-arrestin, luminescence, CCL20-stimulated | inhibition, % at 20 µM | actives 0.49% (n = 340,000);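 active means compounds whose inhibition of the agonist-driven luminescence signal at 20 µM reaches about 50%, limit read from the data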;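 further: cells stimulated with CCL20 at 14 nM final; plate controls were DMSO with CCL20 for no effect and DMSO without agonist for full effect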
Beta2AR agonist – activates human beta-2 adrenergic receptor causing internalization; P07550; Am2.2-beta2AR cells, FAP receptor internalization, flow cytometry; response, % (no concentration beside the values); actives 0.43% (n = 340,000); AID 504454;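 active means response above a set limit, near 3 SD of response in nonfluorescent compounds, cut at about 42% in these data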
APJ ag – activates the human apelin receptor APJ | AID 2520 | activation, % at 20 µM | P35414 | CHO-K1 APJ PathHunter beta-arrestin, luminescence; 0% DMSO wells, 100% apelin | actives 0.11% (n = 330,000);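 active means activation more than six SD over the plate average, tested at 20 µM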;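 further: 0% = DMSO alone and 100% = apelin-13 at 10 nM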
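Assay system: CHO-K1 APJ beta-arrestin complementation cell line / Compound: single test compound dose, 20 µM final, 1% DMSO / Times: overnight seeding, 90 min compound at 25 °C, 1 h detection / Technique: beta-gal luminescence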
CXCR6 block – CXCR6 (human) receptor inhibition; O00574; CHO-K1 PathHunter CXCR6 beta-arrestin, luminescence; inhibition, % at 20 µM; actives 0.36% (n = 360,000); in the data active means inhibition above about 34%, passing the limit was not always enough;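 further: antagonist mode with CXCL16 agonist at 10 nM final; 0% = 10 nM CXCL16 with DMSO and 100% = unstimulated wells without agonist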
Target sequence (O00574 whole entry, looked up): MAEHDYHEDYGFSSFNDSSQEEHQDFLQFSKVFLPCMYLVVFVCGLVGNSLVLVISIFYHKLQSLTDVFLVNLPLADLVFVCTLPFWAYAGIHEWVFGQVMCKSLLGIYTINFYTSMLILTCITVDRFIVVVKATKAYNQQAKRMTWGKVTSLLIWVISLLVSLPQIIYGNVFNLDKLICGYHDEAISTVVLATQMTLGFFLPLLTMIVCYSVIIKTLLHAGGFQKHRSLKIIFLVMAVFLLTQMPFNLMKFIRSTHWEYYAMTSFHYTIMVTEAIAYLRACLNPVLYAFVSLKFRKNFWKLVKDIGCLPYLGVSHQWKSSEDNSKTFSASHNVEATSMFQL
APJ antag – blocks the human apelin receptor APJ; P35414; CHO-K1 APJ beta-arrestin complementation, luminescence; inhibition, % at 20 µM; actives 0.32% (n = 330,000);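 active means inhibition above about 40% at 20 µM, limit read from the data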;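 further: cells challenged with 10 nM apelin-13 agonist together with compound; plate controls were apelin-13 plus DMSO wells for no effect and DMSO wells lacking apelin-13 for full effect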
EBI2 antag – antagonists of human EBI2 receptor; actives 0.81% (n = 360,000); EBI2 beta-arrestin recruitment, luminescence, 7a,25-OHC stimulated; inhibition, % at 5 µM; P32249; in the data active means inhibition above about 38%;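 further: enzyme fragment complementation signal reports receptor beta-arrestin coupling in cells; 0% = agonist plus DMSO wells and 100% = wells without agonist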
* = called active by the depositor; / = not tested or not shown. Sampled rows, rich in hits. Any-hit rate of the full collection: about 1.8%.

SMILES	CCR6 antagonist	Beta2AR agonist	APJ ag	CXCR6 block	APJ antag	EBI2 antag
N#Cc1ccc(OCC(=O)N2CCN(c3ccc(C(F)(F)F)cn3)CC2)cc1	-7.5	3.0	0.6	-14.4	-5.0	58.6*
COc1ccc(OC)c2c1C(=O)C(Cl)=C(Cl)C2=O	105.0*	97.3*	-2.9	102.1*	27.4	20.6
C#CC(=O)N(c1cc(OC)ccc1OC)C(C(=O)NC1CCCC1)c1cccs1 (centres undefined)	12.3	39.8	1.7	13.0	12.2	50.2*
CC(Oc1ccc(Br)cc1)C(=O)Nc1nnc(C2CC2)s1 (centres undefined)	-8.4	-5.1	-4.8	-9.4	16.6	-4.4
CCOC(=O)N/N=C/c1cn(CCCOc2ccc(C)cc2)c2ccccc12	8.0	71.0*	-0.1	1.7	-25.2	7.2
O=C(O)CC1S/C(=N/N=C/c2ccc(-c3ccc(Cl)c([N+](=O)[O-])c3)o2)NC1=O (centres undefined)	58.0*	-2.8	-4.9	15.0	10.0	0.6
C[C@@H](NC(=O)c1nc[nH]c1C(=O)N[C@H](C)c1ccccc1)c1ccccc1	12.6	1.1	-2.9	9.8	5.5	8.8
O=[N+]([O-])c1cc(Cc2ccccc2)cc(C=Nc2ccc(N3CCOCC3)cc2)c1O	54.7*	15.4	/	42.7*	/	4.1
N[C@@H](Cc1ccccc1)C(=O)N1CCC(C(=O)N[C@@H](Cc2c[nH]c3ccccc23)C(=O)O)CC1	-0.6	-11.5	-0.3	-1.2	7.5	4.7
O=C(NCC1(N2CCCCC2)CCCCC1)c1cccc(S(=O)(=O)Nc2ccc(F)cc2)c1	7.8	9.2	-3.2	7.7	-2.7	1.9
C=CCN1C(c2cccc(C(F)(F)F)c2)=CS/C1=C(/C#N)c1nnc(N2CCOCC2)n1-c1ccccc1	7.8	3.8	-1.1	10.6	-0.6	3.9
O=C(CCl)N(c1ccc(Cl)cc1)c1c[nH]c2ccccc12	10.5	69.2*	-0.9	-11.3	-13.5	7.5
CCOC(=O)COc1ccc2ccccc2c1/C=C/[N+](=O)[O-]	74.7*	43.8*	/	17.3	/	20.8
C(=N\Nc1nc2ccccc2s1)/c1ccccn1	76.9*	5.5	-2.3	/	33.9	/
COC(=O)c1ccc(OCC(=O)c2ccc(O)cc2O)cc1	-11.2	4.3	-4.5	3.6	12.1	-1.5
Cc1ccc(-c2nc3cnccn3c2Nc2c(C)cccc2C)o1	66.8*	4.2	2.2	30.7	-15.9	5.0
O=C(NCc1ccncc1)C1CCN(S(=O)(=O)c2cccc(C(F)(F)F)c2)CC1	16.0	-0.2	2.0	-1.5	-4.6	-11.1
COc1cc(/C=C2/C(=O)N(c3ccc([N+](=O)[O-])cc3)N=C2N2CCOCC2)ccc1O	55.2*	8.5	-3.1	36.9	32.0	5.9
COc1ccccc1N=Nc1nc(-c2ccccc2)c(-c2ccccc2)[nH]1	67.1*	18.6	/	33.8	/	38.1
CC(C)N(C)Cc1nnnn1CC(=O)N(C)Cc1cccc(Cl)c1	15.9	-2.4	0.2	5.1	-17.0	4.1
COc1ccc(C(=O)NNC(=S)NC(=O)C(C)(C)C)cc1	62.1*	3.5	-8.6	36.2	28.1	4.8
CSCCC(NC(=O)COc1ccccc1)C(=O)OCc1ccc([N+](=O)[O-])cc1 (centres undefined)	-6.1	3.2	-2.5	-0.7	-62.3	0.8
CCCCN1C(=O)C(=Nc2cccc3cnccc23)c2ccccc21	56.5*	2.9	-6.2	23.2	5.2	21.1
Cc1ccc(N2CC(O)CSC2=Nc2ccccc2)cc1 (centres undefined)	/	/	/	-1.9	/	-3.4
COc1ccc(NC(C)=O)cc1S(=O)(=O)N1CC=C(c2ccccc2)CC1	3.1	2.1	1.6	3.0	4.9	4.6
SMILES	CCR6 antagonist	Beta2AR agonist	APJ ag	CXCR6 block	APJ antag	EBI2 antag
C#Cc1ccc([C@H]2C=C(C(=O)N3CCN(Cc4ccccc4)CC3)O[C@@H](OCC)[C@@H]2CCCO)cc1	12.9	0.9	-4.3	10.4	0.3	56.3*
COC(=O)C1=C(O)/C(=C\c2cc(C)n(-c3ccc(F)cc3)c2C)N=C1C	7.1	68.9*	0.9	3.2	-35.3	0.9
C#CC(=O)N(c1ccc(OC)cc1OC)C(C(=O)NC1CCCC1)c1cccs1 (centres undefined)	5.1	-401.3	3.3	-0.2	-13.1	39.7
CC(C)(C)c1ccc(/C=N/NC(=S)NCc2ccccc2)cc1	20.5	-2.2	-2.4	9.6	-3.2	18.5
Cc1cc(-n2c(C)cc(C(=O)CCl)c2C)no1	6.2	65.1*	-3.6	-8.5	26.8	0.6
C#Cc1ccc(NC(=O)C2(C)CCN2C(=O)Cc2ccc(C(C)C)cc2)cc1 (centres undefined)	/	/	/	-0.1	/	1.5
CCCCCCCCN1C(=O)[C@H](CC(=O)NCc2cccc(C(F)(F)F)c2)C[C@@]2(C(=O)OCC)CCCC=C12	/	/	/	-0.4	/	12.7
Cc1ccc(Nc2nc(-c3cccnc3)cs2)cc1Cl	-3.9	-7.2	-1.3	-14.5	2.2	48.4*
O=[N+]([O-])/C=C/c1c(OCc2ccccc2)ccc2ccccc12	/	89.0*	1.6	35.9*	5.1	6.4
Cc1cccc(NC(=O)c2nc[nH]c2C(=O)N2CCc3ccccc3C2)c1	13.1	-6.7	-2.4	11.3	7.9	-16.3
COc1ccc(NC(=O)c2cc(-c3sc(NC(=O)c4ccccc4)nc3C)n(-c3ccc(Br)cc3)n2)cc1	/	/	/	/	/	-0.9
O=C1C=C(c2ccc(-c3ccccc3)cc2)C[C@@H](c2ccc(F)cc2)C1	11.4	5.8	-3.4	3.7	2.3	24.5
Cc1ccccc1NS(=O)(=O)c1cccc(-c2nnc(-c3ccccc3)o2)c1	10.8	2.0	-3.6	10.0	3.4	4.6
Cc1nc2ccc([N+](=O)[O-])cc2nc1C	-9.4	1.5	-0.2	3.4	-13.0	-12.3
Cc1nc2c(-c3ccc(Cl)cc3)c(C)[nH]n2c(=O)c1Cc1ccccc1	47.4	10.9	1.1	43.1*	-4.5	-20.0
COC(=O)C[C@H]1C[C@H]2c3cc(NC(=O)C4CCC4)ccc3O[C@H]2[C@H](CO)O1	/	/	/	-0.2	/	-0.8
CCOC(=O)C1CCCN(C(=O)c2ccc(Cl)cc2)C1 (centres undefined)	-3.4	8.5	2.4	-2.5	-17.3	-3.5
CN(C)CC1CCC/C(=C\c2ccc(OC(=O)c3ccc(Cl)cc3)cc2)C1=O (centres undefined)	59.5*	12.4	/	12.1	/	9.7
COc1ccc(Nc2c(C3CC3)nc3nc(C)cc(C)n23)cc1	/	/	/	-4.7	/	-11.6
CC(C)(C)C(=O)NC(=S)NNC(=O)c1sc2ccccc2c1Cl	73.5*	7.9	1.0	62.1*	39.5	-12.4
CN(c1cccc(F)c1)c1cc2c(c3c1ccn3C)C1CCC2O1 (centres undefined)	/	/	/	1.5	/	13.2
